# Screening results: PubChem, The Scripps Research Institute Molecular Screening Center
# Only some compounds are listed: those with a hit (about 2.1% of all), similar ones and a draw of the others.
# MsrA inh: inhibits bovine methionine sulfoxide reductase A. 360,000 tested, 0.75% active. purified bovine MsrA, absorbance read-out. inhibition, % at 15.5 µM; in the data active = inhibition above about 4.5%;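 also: 0% = vehicle wells with enzyme and 100% = reference inhibitor wells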
# IMP-1 inh: blocks Pseudomonas aeruginosa IMP-1 metallo-beta-lactamase. purified IMP-1, nitrocefin hydrolysis, epi-absorbance fluorescence. inhibition, % at 5.6 µM. 290,000 tested, 0.45% active;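 active = inhibition above the mean plus 3 SD of all compounds in the same screening run, cut at about 4.5% in these data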;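 also: 0% = IMP-1 with DMSO and 100% = DMSO wells lacking enzyme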
#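 Assay system: purified IMP-1; Quantity: IMP-1 0.2 nM before substrate addition; Medium: HEPES buffer pH 7.1 with ZnSO4 and Brij 35; Incubation: 15 min enzyme–compound preincubation, then 25 min nitrocefin reaction, 25 °C; Signal: fluorescence quenching readout, ex 480/em 530 nm; Controls: DMSO with and without IMP-1; Repeats: singlicate testing.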
# bovine MsrA act: activates bovine MsrA enzyme; 360,000 tested, 0.3% active; activation, % at 10.6 µM; AID 602163; purified bovine MsrA, absorbance read-out; in the data active = activation above about 7.5%;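 also: 0% = vehicle and 100% = reference activator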
# PKA-R1A act: activators of PKA-R1A complex | PKA-R1A dissociation, Cy5-IP20 fluorescence polarization; scaled: DMSO 0%, 113 µM cGMP 100% | activation, % at 11.4 µM | P00514+P68181 | 340,000 tested, 0.083% active | AID 504707;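 active = percent activation above the mean of all tested compounds plus 3 SD, cut at about 19% in these data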;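 also: higher means more PKAc released from R1A so a rise in polarization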
# PKA-R2B activ: PKA-R2B complex activation. PKA-R2B holoenzyme dissociation, Cy5-IP20 fluorescence polarization; R2B truncated from residue 108, S112A mutant; 0% DMSO only, 100% 113 µM cGMP. activation, % at 11.4 µM. P22694+P31323. 340,000 tested, 0.079% active;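 active = activation above a cutoff set at the mean over all compounds plus 3 SD, cut at about 18% in these data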;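 also: higher means more holoenzyme dissociation and a rise in polarization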
# Target sequence (P31323 whole entry, looked up, other chains not shown, the tested form may be a part): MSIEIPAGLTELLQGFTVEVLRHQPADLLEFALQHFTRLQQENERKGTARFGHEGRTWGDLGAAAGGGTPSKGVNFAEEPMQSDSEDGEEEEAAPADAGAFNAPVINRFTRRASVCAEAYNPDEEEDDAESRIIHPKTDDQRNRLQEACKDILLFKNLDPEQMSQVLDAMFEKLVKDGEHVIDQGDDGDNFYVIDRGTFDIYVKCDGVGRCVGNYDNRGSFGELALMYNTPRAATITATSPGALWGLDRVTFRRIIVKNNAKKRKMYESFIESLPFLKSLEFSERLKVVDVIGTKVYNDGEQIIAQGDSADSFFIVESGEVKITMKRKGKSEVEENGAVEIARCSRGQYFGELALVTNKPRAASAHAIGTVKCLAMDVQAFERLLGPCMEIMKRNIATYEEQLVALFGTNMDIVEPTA
# VIM-2 inhibitor: inhibitors of Pseudomonas aeruginosa VIM-2 metallo-beta-lactamase; purified VIM-2, nitrocefin hydrolysis, epi-absorbance fluorescence; inhibition, % at 5.6 µM; 290,000 tested, 0.89% active; AID 1527;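 active = inhibition above the mean of all tested compounds plus 3 SD, cutoff set per screening run, cut at about 7.5% in these data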;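 also: red hydrolysis product quenches plate fluorescence so inhibitors raise well fluorescence; 0% = enzyme with DMSO and 100% = DMSO without enzyme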
# * = called active by the depositor; / = not tested or not shown.
SMILES,MsrA inh,IMP-1 inh,bovine MsrA act,PKA-R1A act,PKA-R2B activ,VIM-2 inhibitor
COc1ccc(S(=O)(=O)N(C)C)cc1NC(=O)COC(=O)C1CC1,0,/,-3,-2,-3,/
CC(C)CNc1cccc2c1S(=O)(=O)N[C@@H](Cc1ccccc1)CO2,0,/,/,/,/,/
COC(=O)c1cc(NCc2ccccc2F)ccc1N1CCOCC1,0,15*,-12,-1,0,-2
CNc1ncnc2sc(-c3ccccc3)cc12,4,0,-5,-9,-11,0
O=C(CSc1ccc2nnc(-c3cccs3)n2n1)N1CCCC1,-1,-5,-8,-10,-9,8.1*
CC(=O)N[C@@H]1C=C[C@@H](CC(=O)NCc2ccc(Cl)cc2)O[C@@H]1CO,0,/,/,/,/,/
O=C(CCCN1C(=O)S/C(=C\C=C\c2ccccc2)C1=O)Nc1ccc(O)cc1,5,-2,-3,-3,-4,0
CC(NC(=O)Cc1ccc(-c2ccccc2)cc1)c1ccccc1 (stereo unspecified),0,5.0*,-4,-11,-1,0
COC(=O)c1[nH]c2ccccc2c1NC(=O)CN1CCN(c2cccc(OC)c2)C(C)C1 (stereo unspecified),-1,5.8*,-8,-9,-13,-2
COC(=O)[C@]12C[C@H](CC(=O)N3CCN(C(=O)C4CC4)CC3)C(=O)N(Cc3ccc4c(c3)OCO4)C1=C[C@H](COCc1ccccc1)O[C@@H]2C,0,/,/,/,/,/
CN1CCc2c(OCc3ccc(F)cc3)cccc2C1=O,0,23*,-4,8,-2,1
CCOC(=O)C1CCN(c2ncnc3c2[nH]c2cccc(OC)c23)CC1,3,-3,-1,-16,-2,8.4*
O=c1[nH]c(C(Cl)Cl)nc2sc3c(c12)CCN(Cc1ccccc1)C3,0,11*,-4,-10,2,3
Cc1ccc(OCCCCn2cnc3ccccc32)c(C)c1,-1,6.6*,-1,1,-10,-2
CCNC(=O)N1CCN(c2ccc(N3CCN(C(=O)NCC)[C@H](C)C3)c(C)c2)[C@H](C)C1,1,/,/,/,/,/
CC(=O)c1ccc(C(=O)Nc2ccc3c(c2)C(=O)NC3=O)cc1,1,6.1*,0,4,-5,0
COc1ccc(/C=N/NC(=O)CN(C2=NS(=O)(=O)c3ccccc32)c2ccccc2)cc1,2,-4,0,-4,-7,0
CC(C)(C)c1ccc(C(=O)N2CCC2(C)C(=O)Nc2cccc3ncccc23)cc1 (stereo unspecified),0,/,-1,/,/,/
CCn1c(=N)c(C(N)=O)cc2c(=O)n3cccc(C)c3nc21,/,-2,/,/,/,7.9*
N=C1/C(=C\c2ccc(-c3ccc(C(=O)O)cc3)o2)C(=O)N=C2SC=C(c3ccccc3)N12,0,11*,-3,-3,2,1
O=C(O)c1ccc(COc2ccc3c4c(c(=O)oc3c2)CCC4)o1,1,0,-11,-11,-10,8.5*
Cc1cc(C)nc(NS(=O)(=O)c2ccc(NC(=O)C(C)C)cc2)n1,0,0,-1,-12,-6,1
CCOC(=O)c1cc2c(=O)n3cccc(C)c3nc2n(CCCOC)c1=NC(=O)c1cccnc1,1,-3,-5,-8,-1,10*
COc1ccc(OC)c2sc(N(CCN(C)C)C(=O)/C=C/c3cccs3)nc12,1,11*,-3,-11,5,5
COCCCNC(=O)c1cc2c(=O)n(C)c3ccccc3c2n1C,0,-3,-4,-2,8,7.8*
SMILES,MsrA inh,IMP-1 inh,bovine MsrA act,PKA-R1A act,PKA-R2B activ,VIM-2 inhibitor
COc1cc(C=O)ccc1Oc1ccc(S(=O)(=O)N2CCOCC2)cc1[N+](=O)[O-],0,/,-2,-6,-4,/
CN1CCN(Cc2oc(CO)cc(=O)c2O)CC1,0,1,-2,-2,4,1
CCOC(=O)Cc1nnc(NC(=O)C(CC)Sc2nnc3c4ccccc4n(C)c3n2)s1 (stereo unspecified),1,-1,-9,-7,-9,9.3*
Cc1nnsc1C(=O)N1CCCC1(C)C(=O)O (stereo unspecified),-1,/,-3,/,/,/
O=S1(=O)CC(N2CCCC2)CN1Cc1cn(Cc2ccc(C(F)(F)F)cc2)nn1 (stereo unspecified),0,/,/,/,/,/
CN1CCN(C(=O)CCN2C(=O)/C(=C/c3cccc(Br)c3)SC2=S)CC1,0,5.5*,-3,-5,0,1
Cn1c2ccc(Br)cc2c2nnc(SCC(=O)O)nc21,1,2,-12,-4,6,9.8*
O=C1Nc2ccc(C(=O)O)c(O)c2C1=O,0,/,-2,1,-12,/
Cc1cn([C@H]2C[C@H](O)[C@@H](CCC(=O)NCc3ccco3)O2)c(=O)[nH]c1=O,2,/,0,-13,0,/
CCc1cc(CNC(=O)c2ccc(OC3CCN(CCc4ccccc4)CC3)cc2)on1,-1,13*,-4,-1,-4,-2
O=C(O)CC(Sc1ccc(Cl)cc1)C(=O)Nc1ccccc1 (stereo unspecified),0,/,/,/,/,/
O=C(CC1CCCC1)N[C@H](C(=O)N1CCC[C@H]1C(=O)NCCc1ccccc1Cl)c1ccccc1,1,/,/,/,/,/
NC(=O)c1sc(=S)n2c1[nH]c(=O)c1sccc12,0,-1,-4,-4,-3,8.2*
O=C(CCc1nc2ccccc2c(=O)[nH]1)Nc1nnc(SCc2ccccc2F)s1,0,/,-3,3,0,/
COc1ccc(-c2nn(C)c(=O)c3ccccc23)cc1CNS(C)(=O)=O,0,-1,-2,-4,-5,8.5*
O=[N+]([O-])c1ccccc1S(=O)NCc1c(Cl)cccc1Cl (stereo unspecified),-1,/,-5,/,/,/
COCCNC(=O)C(c1cccs1)N(Cc1cccs1)C(=O)Cn1nnc2ccccc21 (stereo unspecified),-1,4.6*,-3,-6,-9,0
CC(C)Sc1nc(-c2cccs2)nc2cc(Cl)ccc12,-1,/,-3,/,/,/
Cc1ccc(F)cc1C(=O)N1CCCCC1c1cc(C(=O)NCc2ccccc2)no1 (stereo unspecified),0,/,0,/,/,/
O=C(CSc1nc2ccsc2c(=O)n1CC1CCC(C(=O)O)CC1)c1ccc(Cl)cc1 (stereo unspecified),0,14*,-3,-10,5,-1
